Some results are limits rather than exact numbers.

The values below come from ChEMBL document CHEMBL1134451, “Synthesis, cytotoxicity, and antitumor activity of copper(II) and iron(II) complexes of (4)N-azabicyclo[3.2.2]nonane thiosemicarbazones derived from acyl diazines” (J Med Chem, 2001).

The test system of test [1] is CCRF-CEM. Put plainly: Cytotoxic activity against human acute lymphoblastic leukemia (CCRF-CEM) cell line. The test is classed as functional, cell-based.
Test [2] deals with HT-29. Put plainly: Cytotoxic activity against colon adenocarcinoma (HT-29) cell line. The test is classed as functional, cell-based, Homo sapiens. In short, it runs like this:
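HT-29 colon adenocarcinoma cells in McCoy's 5A with 10% FCS, glutamine and penicillin/streptomycin, about 10 000 cells/well. After a 4 h preincubation, cells were exposed to compound (DMSO up to 0.5% final) for 72 h at 37 °C, 5% CO2. Readout was SRB assay. IC50 from dose-response curves; mean of at least three independent experiments run in duplicate.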

Test [3] can be described thus: (§1) Percentage of cells in G1 cell cycle phase of lymphoma cells after 24 hr treatment. The test is classed as functional, Homo sapiens.
Test [4] is described as follows: (§2) Percentage of cells in G1 cell cycle phase of lymphoma cells after 48 hr treatment. The test is classed as functional, Homo sapiens.
Test [5] is described as follows: (§3) Percentage of cells in G2-M cell cycle phase of lymphoma cells after 24 hr treatment. The test is classed as functional, Homo sapiens.
A short description of test [6]: (§4) Percentage of cells in G2-M cell cycle phase of lymphoma cells after 48 hr treatment. Format: functional, Homo sapiens.
The nature of test [7]: (§5) Percentage of cells in S cell cycle phase of lymphoma cells after 24 hr treatment. Format: functional, Homo sapiens.
Test [8] in a line: (§6) Percentage of cells in S cell cycle phase of lymphoma cells after 48 hr treatment. Format: functional, Homo sapiens.
The nature of test [9]: Inhibition of [14C]-cytidine incorporation into DNA in Burkitt''s lymphoma cells. The test is classed as functional, cell-based, Homo sapiens. In short, it runs like this:
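Intact exponentially growing Burkitt's lymphoma cells, (1-2)×10^6/mL, incubated with compound at 37 °C for 90 min, then 0.7 μCi [14C]cytidine added. Cells TCA-precipitated and RNase-treated in Tris-HCl pH 8 for 2 h at 37 °C, then reprecipitated with TCA. Pellet dissolved in NaOH and counted by scintillation. IC50 is the mean of two experiments run in duplicate.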

Test [10] can be described thus: Inhibition of cell proliferation in Burkitt's lymphoma cells. Format: functional, cell-based, Homo sapiens.
The nature of test [11]: Ratio of IC50 values was calculated by IC50 cytidine incorporation/IC50 cell proliferation. Format: functional. A digest of the protocol: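 Ratio of the [14C]cytidine-incorporation IC50 to the cell-proliferation IC50, both measured in Burkitt's lymphoma cells.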
Test [12] has as its system CXF1103. Put plainly: Inhibition of cell proliferation of human colon CXF1103 tumor xenograft in colony forming assay. Format: functional, cell-based.
Test [13] concerns HT-29. Put plainly: Inhibition of cell proliferation of human colon HT-29X tumor xenograft in colony forming assay. Format: functional, cell-based. A general note: In xenograft studies the graft and the host belong to different species.
The test system of test [14] is LXFL 529. The test is described as follows: Inhibition of cell proliferation of human lung large cell LXFL529 tumor xenograft in colony forming assay. Format: functional, cell-based.
In test [15] the test system is LXFS538. Put plainly: Inhibition of cell proliferation of human lung small cell LXFS538 tumor xenograft in colony forming assay. The test is classed as functional, cell-based.
The test system of test [16] is MCF7. Put plainly: Inhibition of cell proliferation of human breast MCF7X tumor xenograft in colony forming assay. The test is classed as functional, cell-based.
The test system of test [17] is MEXF989. Put plainly: Inhibition of cell proliferation of human melanoma MEXF989 tumor xenograft in colony forming assay. Format: functional, cell-based.
For test [18], the system named is MX1. Put plainly: Inhibition of cell proliferation of human breast MXI tumor xenograft in colony forming assay. The test is classed as functional, cell-based.
The subject of test [19] is MEXF276L. The test is described as follows: Inhibition of cell proliferation of human melanoma MEXF276L tumor xenograft in colony forming assay. The test is classed as functional, cell-based.
Test [20] concerns PAXF546. The test is described as follows: Inhibition of cell proliferation of human pancreas PAXF546 tumor xenograft in colony forming assay. The test is classed as functional, cell-based.
For test [21], the system named is PAXF736. The test is described as follows: Inhibition of cell proliferation of human pancreas PAXF736 tumor xenograft in colony forming assay. Format: functional, cell-based.
Test [22] deals with CXF280. Put plainly: Inhibition of cell proliferation of human colon CXF280 tumor xenograft in colony forming assay. The test is classed as functional, cell-based.
Test [23] relates to lymphoma. The test is described as §1. Format: functional. Conditions: Homo sapiens.
Test [24] concerns lymphoma. The test is described as §2. Format: functional. Conditions: Homo sapiens.
Test [25] relates to lymphoma. Described as §3. Format: functional. To be noted: Homo sapiens.
The subject of test [26] is lymphoma. The test is described as §4. Format: functional. Conditions: Homo sapiens.
Test [27] has as its system lymphoma. The test is described as §5. The test is classed as functional. Conditions: Homo sapiens.
Test [28] has as its system lymphoma. The description is as §6. The test is classed as functional. To be noted: Homo sapiens.
Test [29] is described as follows: Mean IC50 value of the compound. The test is classed as functional. A digest of the protocol: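 Geometric mean of clonogenic soft-agar IC50 values across the tumor xenografts tested: 10 raised to the mean of log IC50 over all xenografts.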
Test [30] deals with CXF158. The test is described as follows: Inhibition of cell proliferation of human colon CXF158 tumor xenograft in colony forming assay. Format: functional, cell-based.
Test [31] has as its system OVXF1023 cell line. The test is described as follows: Inhibition of cell proliferation of human ovary OVXF1023 tumor xenograft in colony forming assay. The test is classed as functional, cell-based, Female gonad.
Test [32] relates to OVXF1353 cell line. Put plainly: Inhibition of cell proliferation of human ovary OVXF1353 tumor xenograft in colony forming assay. Format: functional, cell-based, Female gonad.
Test [33] deals with RXF 423. The test is described as follows: Inhibition of cell proliferation of human renal RXF423 tumor xenograft in colony forming assay. The test is classed as functional, cell-based.

The IC50 is the concentration at which inhibition is half-maximal. For `C/C(=N\N=C(/S)N1CC2CCC(CC2)C1)c1ccncn1`, the 50% inhibitory concentration (IC50) in [1] (Homo sapiens, CCRF-CEM) was found to be 20 nM; in [2] (Homo sapiens, HT-29), 50 nM.
The matching figures for `C/C(=N\N=C(/S)N1CC2CCC(CC2)C1)c1cnccn1`: 11 nM and 11 nM.
As to `NC(=O)NO` [HYDROXYUREA], the Activity in test [3] turned out to be 48.2%; in [4], 21.27%; in test [5] it was 11.9%; in test [6], 19.52%; in [7], 38.22%; in test [8], 45.1%. Moreover, the IC50 in test [9] came to 37200 nM; in test [10] (Homo sapiens), 140000 nM. For the same compound, the IC50 ratio in test [11] is on record as 0.26.
Turning to Copper(II) Complex, the IC50 in test [1] (ccrf-cem) amounted to 300 nM; in test [2] (ht-29), 1510 nM.
Take “N-[(1E)-1-(3-methylpyrazin-2-yl)ethylidene]-3-azabicyclo[3.2.2]nonane-3-carbohydrazonothioic acid.chloro Cu(II)complex [listing 1 of 2 here]”: the 50% inhibitory concentration (IC50) in test [9] is 180 nM; in test [10] it was 6 nM; in test [1] (ccrf-cem), 6 nM; in test [12], less than 0.1 nM; in test [13], 0.85 nM; in [14], less than 0.1 nM. The 50% inhibitory concentration (IC50) in [15] amounted to 0.22 nM; in test [16], 0.21 nM; in test [17] it was 3 nM; in test [18] it was 5 nM; in [19], 36 nM; in [20], 0.56 nM. Also, the IC50 in [21] and in [22] was less than 0.1 nM each time.
Consider “N-[(1E)-1-(3-methylpyrazin-2-yl)ethylidene]-3-azabicyclo[3.2.2]nonane-3-carbohydrazonothioic acid.chloro Cu(II)complex [listing 2 of 2 here]”, for which the Activity in [23] was determined as 51.9%; in test [24] it was 49.3%; in test [25], 17%; in test [26], 9.81%; in test [27] it was 22.8%; in [28], 29.8%. For the same compound, the IC50 ratio in [11] is 30. For the same compound, in [29], the Mean IC50 was 0.37 nM.
With “N-[(1E)-1-(5-methylpyrazin-2-yl)ethylidene]-3-azabicyclo[3.2.2]nonane-3-carbohydrazonothioic acid.chloro Cu(II)complex [listing 1 of 2 here]”, the concentration for half-maximal inhibition (IC50) in test [9] was 2970 nM; in [10], 6 nM; in test [1] (ccrf-cem), 5 nM; in [12], less than 0.1 nM; in [30] it was 0.13 nM; in [13], 1 nM. Further, the IC50 is 4 nM in test [2] (ht-29); less than 0.1 nM in [14]; less than 0.1 nM in [16]; 0.7 nM in test [17]; 4 nM in test [18]; 14 nM in test [19]. For the same compound, the IC50 is 10 nM in [31]; 24 nM in test [32]; 0.2 nM in test [20]; less than 10 nM in [21]; 4 nM in test [33]; less than 0.1 nM in test [22].
Take “N-[(1E)-1-(5-methylpyrazin-2-yl)ethylidene]-3-azabicyclo[3.2.2]nonane-3-carbohydrazonothioic acid.chloro Cu(II)complex [listing 2 of 2 here]”: the Activity in [23] was 53.1%; in [24], 52.7%; in [25], 19.9%; in [26] it was 17.7%; in test [27], 25.9%; in [28] it was 29.4%. Moreover, in test [11], the IC50 ratio was 495. Moreover, the Mean IC50 in test [29] amounted to 0.37 nM.
Take “N-[(1E)-1-(6-methylpyridazin-3-yl)ethylidene]-3-azabicyclo[3.2.2]nonane-3-carbohydrazonothioic acid.chloro Cu(II)complex”: the IC50 amounted to 130 nM in test [1] (ccrf-cem) and 870 nM in test [2] (ht-29).
For “N-[(1E)-1-(6-methylpyrimidin-4-yl)ethylidene]-3-azabicyclo[3.2.2]nonane-3-carbohydrazonothioic acid.chloro Cu(II)complex [listing 1 of 2 here]”, the half-maximal inhibitory concentration (IC50) in [9] is 210 nM; in test [1] (ccrf-cem), 10 nM; in [12], 0.11 nM; in test [30] it was 2 nM; in test [13], 5 nM; in [2] (ht-29), 4 nM. Moreover, the IC50 in test [14] is less than 0.1 nM; in test [16], 0.2 nM; in test [17] it was 0.84 nM; in test [18] it was 14 nM; in [31], 15 nM; in test [32], 19 nM. The half-inhibitory concentration (IC50) in [20] is 3 nM; in [21], 15 nM; in test [33], 26 nM; in test [22], 0.2 nM.
For “N-[(1E)-1-(6-methylpyrimidin-4-yl)ethylidene]-3-azabicyclo[3.2.2]nonane-3-carbohydrazonothioic acid.chloro Cu(II)complex [listing 2 of 2 here]”, the Activity in test [23] worked out at 64.5%; in test [24], 59.2%; in test [25], 13.6%; in [26], 11.4%; in test [27], 21.7%; in [28], 21.5%. Moreover, the IC50 ratio in test [11] was 11.7. This compound also displayed a Mean IC50 in [29] of 1 nM.
On to “N-[(1E)-1-pyrazin-2-ylethylidene]-3-azabicyclo[3.2.2]nonane-3-carbohydrazonothioic acid.chloro Cu(II)complex”, for which the half-inhibitory concentration (IC50) in [1] (ccrf-cem) and in test [2] (ht-29) was less than 10 nM each time.
Take “N-[(1E)-1-pyrimidin-4-ylethylidene]-3-azabicyclo[3.2.2]nonane-3-carbohydrazonothioic acid.chloro Cu(II)complex”: the IC50 in [1] (ccrf-cem) and in test [2] (ht-29) was less than 10 nM throughout.
